experiment: Binding affinity towards norepinephrine transporter determined using [3H]nisoxetine as radioligand
How it was run: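 Competition binding at the norepinephrine transporter against [³H]nisoxetine, present at 1.0 nM final concentration.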

SMILES	Ki [nM]
COC(=O)C1C2CC[C@H](C[C@@H]1c1ccc(Cl)c(C)c1)N2C (stereo partly specified)	36.2
COC(=O)[C@@H]1C2CC[C@H](C[C@@H]1c1ccccc1)N2C	920
COC(=O)C1C(c2ccc(Br)c(Cl)c2)CC2CCC1N2C (stereo unspecified)	1.31
COC(=O)C1C(c2ccc(Cl)c(Br)c2)CC2CCC1N2C (stereo unspecified)	7.24
COC(=O)C1C(c2ccc(Cl)c(I)c2)CC2CCC1N2C (stereo unspecified)	15.1
COC(=O)C1C(c2ccc(C)c(C)c2)CC2CCC1N2C (stereo unspecified)	107
COC(=O)C1C(c2ccc(I)c(I)c2)CC2CCC1N2C (stereo unspecified)	40.4
COC(=O)C1C(c2ccc(Br)c(Br)c2)CC2CCC1N2C (stereo unspecified)	2.8
COC(=O)C1C(c2ccc(Br)c(I)c2)CC2CCC1N2C (stereo unspecified)	10.4
COC(=O)C1C2CC[C@H](C[C@@H]1c1ccc(I)c(Br)c1)N2C (stereo partly specified)	1.96
COC(=O)C1C2CC[C@H](C[C@@H]1c1ccc(I)c(Cl)c1)N2C (stereo partly specified)	1.26
COC(=O)C1C(c2ccc(Cl)c(Cl)c2)CC2CCC1N2C (stereo unspecified)	18

experiment: Binding affinity of compound towards dopamine transporter determined using [3H]WIN-35 428 as radioligand
How it was run: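 Competition binding at the dopamine transporter; displacement of [³H]WIN 35,428 at 0.5 nM final concentration.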

SMILES	IC50 [nM]
COC(=O)C1C2CC[C@H](C[C@@H]1c1ccc(Cl)c(C)c1)N2C (stereo partly specified)	0.82
COC(=O)[C@@H]1C2CC[C@H](C[C@@H]1c1ccccc1)N2C	23
COC(=O)C1C(c2ccc(Br)c(Cl)c2)CC2CCC1N2C (stereo unspecified)	0.12
COC(=O)C1C(c2ccc(Cl)c(Br)c2)CC2CCC1N2C (stereo unspecified)	0.42
COC(=O)C1C(c2ccc(Cl)c(I)c2)CC2CCC1N2C (stereo unspecified)	0.41
COC(=O)C1C(c2ccc(C)c(C)c2)CC2CCC1N2C (stereo unspecified)	0.43
COC(=O)C1C(c2ccc(I)c(I)c2)CC2CCC1N2C (stereo unspecified)	0.98
COC(=O)C1C(c2ccc(Br)c(Br)c2)CC2CCC1N2C (stereo unspecified)	0.27
COC(=O)C1C(c2ccc(Br)c(I)c2)CC2CCC1N2C (stereo unspecified)	0.21
COC(=O)C1C2CC[C@H](C[C@@H]1c1ccc(I)c(Br)c1)N2C (stereo partly specified)	0.2
COC(=O)C1C2CC[C@H](C[C@@H]1c1ccc(I)c(Cl)c1)N2C (stereo partly specified)	0.26
COC(=O)C1C(c2ccc(Cl)c(Cl)c2)CC2CCC1N2C (stereo unspecified)	0.79

experiment: Binding affinity towards serotonin transporter determined using [3H]paroxetine as radioligand
How it was run: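 Serotonin transporter affinity from competition binding versus [³H]paroxetine at a final concentration of 0.2 nM.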

SMILES	Ki [nM]
COC(=O)C1C2CC[C@H](C[C@@H]1c1ccc(Cl)c(C)c1)N2C (stereo partly specified)	10.5
COC(=O)[C@@H]1C2CC[C@H](C[C@@H]1c1ccccc1)N2C	1060
COC(=O)C1C(c2ccc(Br)c(Cl)c2)CC2CCC1N2C (stereo unspecified)	0.94
COC(=O)C1C(c2ccc(Cl)c(Br)c2)CC2CCC1N2C (stereo unspecified)	0.78
COC(=O)C1C(c2ccc(Cl)c(I)c2)CC2CCC1N2C (stereo unspecified)	1.39
COC(=O)C1C(c2ccc(C)c(C)c2)CC2CCC1N2C (stereo unspecified)	9.88
COC(=O)C1C(c2ccc(I)c(I)c2)CC2CCC1N2C (stereo unspecified)	2
COC(=O)C1C(c2ccc(Br)c(Br)c2)CC2CCC1N2C (stereo unspecified)	0.71
COC(=O)C1C(c2ccc(Br)c(I)c2)CC2CCC1N2C (stereo unspecified)	1.14
COC(=O)C1C2CC[C@H](C[C@@H]1c1ccc(I)c(Br)c1)N2C (stereo partly specified)	0.58
COC(=O)C1C2CC[C@H](C[C@@H]1c1ccc(I)c(Cl)c1)N2C (stereo partly specified)	1.04
COC(=O)C1C(c2ccc(Cl)c(Cl)c2)CC2CCC1N2C (stereo unspecified)	3.13
